Assay results gathered from unrelated publications.
Lines come from different studies, so protocols differ.
Target: Homeodomain-interacting protein kinase 3 (HIPK3, Homo sapiens, UniProt Q9H422)

Cc1c(C(=O)O)cc(-c2ccc(C3CCNCC3)cc2)c2ccc(-c3ccc(C(F)(F)F)cc3)cc12 — remaining binding (binding, competition with immobilised ligand; 1 µM): 100%
C#Cc1cccc(Nc2ncnc3cc(OCCOC)c(OCCOC)cc23)c1 — remaining signal (cell-free assay; 0.5 µM): 102%
CCc1ccccc1C(=O)Nc1n[nH]c2c(C)c(F)c(C3C(C#N)=C(C)N(C)C(C)=C3C#N)cc12 — remaining binding (cell-free assay, competition with immobilised ligand; 1 µM): 100%
CNC(=O)c1cc(Oc2ccc(NC(=O)Nc3ccc(Cl)c(C(F)(F)F)c3)cc2)ccn1 — remaining signal (cell-free assay; 0.5 µM): 85.7%
O=C(Nc1cccnn1)N1CC(C/C=C/c2cncc(Oc3ccc(C(F)(F)F)cn3)n2)C1 — remaining binding (cell-free assay, competition with immobilised ligand; 1 µM): 74%
Cc1cc(NC(=O)c2cccc3cc(-c4cccc5[nH]nc(N)c45)ccc23)ccc1F — activity vs control (enzyme activity, inhibitor; 0.1 µM): 92%
COc1cc(-c2cc(-c3ccc(N4CCNCC4)cc3)cnc2C)cc(OC)c1OC — inhibition (enzyme activity, inhibitor; 1 µM): 2%
N#Cc1ccc(Nc2ccc3[nH]c(=O)[nH]c3c2)c(Cl)c1 — remaining binding (cell-free assay, competition with immobilised ligand; 1 µM): 94%
Cc1ccc(Nc2nccc(N(C)c3ccc4c(C)n(C)nc4c3)n2)cc1S(N)(=O)=O — inhibition (enzyme activity, inhibitor; 0.3 µM): 24%
O=C(O)c1ccc2c(c1)nc(NCc1ccccc1)c1ccncc12 — remaining activity (enzyme activity, inhibitor, radiometric; 1 µM): 68%
O=C(NC[C@@H]1[C@H]2CN(C(=O)OCc3cc(C(F)(F)F)cc(C(F)(F)F)c3)C[C@@H]12)c1ccc2[nH]nnc2c1 — remaining binding (cell-free assay, competition with immobilised ligand; 1 µM): 89%
O=C(O)c1ccc2c(c1)nc(NCCc1cccc(F)c1)c1ccncc12 — remaining activity (enzyme activity, inhibitor, radiometric; 1 µM): 8%
FC(F)(F)Oc1cccc(-c2cnc3ccc(-c4ccncc4)nn23)c1 — activity vs control (enzyme activity, inhibitor, radiometric; 5 µM): 35%
COc1cccc(CCNc2nc3cc(C(=O)O)ccc3c3cnccc23)c1 — remaining activity (enzyme activity, inhibitor, radiometric; 1 µM): 21%
CCOc1cc(-c2nncn2C)ccc1Nc1ncc2cc(C)nc(NCC(C)(C)C)c2n1 — inhibition (enzyme activity, inhibitor, FRET; 1 µM): < 15%
Cc1noc([C@H]2C[C@@H](c3ccc(C(F)(F)F)cc3)CN(C(=O)N3CCS(=O)(=O)C3)C2)n1 — remaining binding (cell-free assay, competition with immobilised ligand; 1 µM): 96%
O=C(O)c1ccc2c(c1)nc(NCCc1cccc(F)c1)c1ncncc12 — remaining activity (enzyme activity, inhibitor, radiometric; 1 µM): 27%
O=C1NC(=O)c2cc(Nc3ccc(F)cc3)c(Nc3ccc(F)cc3)cc21 — remaining signal (cell-free assay; 0.5 µM): 95.3%
O=C(O)c1ccc2c(c1)nc(Nc1ccc(Cl)cc1)c1ccncc12 — remaining activity (enzyme activity, inhibitor, radiometric; 1 µM): 9%
COc1cc2ncnc(Nc3ccc(Oc4ccccc4)c(C)c3C)c2cc1OC — inhibition (enzyme activity, inhibitor; 1 µM): 1%
O=C(O)c1ccc2c(c1)nc(NCCc1ccccc1)c1ncncc12 — remaining activity (enzyme activity, inhibitor, radiometric; 1 µM): 16%
CO[C@H]1CC[C@H](CNc2ccc(S(=O)(=O)NC(=O)c3ccc(N4CCN(CC5=C(c6ccc(Cl)cc6)CC(C)(C)CC5)CC4)cc3Oc3cnc4[nH]ccc4c3)cc2[N+](=O)[O-])CC1 — remaining binding (cell-free assay, competition with immobilised ligand; 1 µM): 100%
COc1cc(/C=C/C(=O)CC(=O)/C=C/c2ccc(O)c(OC)c2)ccc1O — activity vs control (enzyme activity, inhibitor; 1 µM): 88%
O=C(O)c1ccc2c(c1)nc(Nc1ccc3ccccc3c1)c1ncncc12 — remaining activity (enzyme activity, inhibitor, radiometric; 1 µM): 3%
CCN(CC)CCNC(=O)c1c(C)[nH]c(/C=C2\C(=O)Nc3ccc(F)cc32)c1C — inhibition (enzyme activity, inhibitor; 0.3 µM): 21%
O=C(O)c1ccc2c(c1)nc(Nc1cccc(F)c1)c1ncncc12 — remaining activity (enzyme activity, inhibitor, radiometric; 1 µM): 5%
CCCOc1ccc([C@H]2[C@H](C(=O)O)[C@@H](c3ccc4c(c3)OCO4)CN2CC(=O)Nc2c(CC)cccc2CC)cc1 — remaining binding (cell-free assay, competition with immobilised ligand; 1 µM): 74%
COc1cc2nccc(Oc3ccc(NC(=O)c4c5n(n(-c6ccc(F)cc6)c4=O)CCCC5)cc3)c2cc1OC — inhibition (enzyme activity, inhibitor; 0.1 µM): -8%
COc1cc(Nc2cnc(C#N)c(O[C@H](C)CN(C)C)n2)ncc1-c1cnn(C)c1 — remaining activity (enzyme activity, inhibitor, radiometric; 10 µM): 111%
CN1CC(Oc2cnc(C#N)cc2-c2ccn3nc(NC(=O)C4CC4)cc3c2)C1 — inhibition (enzyme activity, inhibitor; 1 µM): -3%
